Data reported in ChEMBL document CHEMBL1130288, “(3R)-N-(1-(tert-butylcarbonylmethyl)-2,3-dihydro-2-oxo-5-(2-pyridyl)-1H-1,4-benzodiazepin-3-yl)-N'-(3-(methylamino)phenyl)urea (YF476): a potent and orally active gastrin/CCK-B antagonist” (J Med Chem, 1997).
pIC50: −log10 of the molar value.

How the values were obtained:
[1] = target: Cholecystokinin receptor (Rattus norvegicus) (UniProt P30551+P30553); experiment: Ratio of inhibitory concentration; CCK-A receptor to CCK-B receptor; type: protein assay
[2] = target: T1, Gastrin/cholecystokinin type B receptor (Rattus norvegicus, UniProt P30553); experiment: Inhibitory concentration against radioligand [125I]CCK-8 binding to gastrin/Cholecystokinin type B receptor from rat brain
T1 sequence (P30553 whole entry): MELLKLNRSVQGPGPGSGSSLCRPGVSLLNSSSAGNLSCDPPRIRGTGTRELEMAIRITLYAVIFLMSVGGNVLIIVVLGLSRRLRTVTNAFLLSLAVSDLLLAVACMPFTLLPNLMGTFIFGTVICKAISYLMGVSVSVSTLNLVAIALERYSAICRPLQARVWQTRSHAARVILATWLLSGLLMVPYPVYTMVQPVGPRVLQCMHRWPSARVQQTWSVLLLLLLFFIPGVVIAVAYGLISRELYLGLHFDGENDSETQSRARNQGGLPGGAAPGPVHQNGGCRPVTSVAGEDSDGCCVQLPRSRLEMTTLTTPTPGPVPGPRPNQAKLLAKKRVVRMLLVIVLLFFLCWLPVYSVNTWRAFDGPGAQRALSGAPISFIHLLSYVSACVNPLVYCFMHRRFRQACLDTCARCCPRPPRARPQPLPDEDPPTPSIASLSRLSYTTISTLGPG
In short: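 SD rat whole-brain membranes prepared by sucrose homogenisation, differential centrifugation and Triton X-100 wash. Incubated 120 min at 25 °C with [125I]BH-CCK-8 and compound (in DMSO) in 10 mM HEPES pH 6.5 with NaCl, MgCl2, EDTA, bacitracin. Filtration, γ-counting. Nonspecific binding with […] CCK-8. IC50 is the concentration giving 50% inhibition of specific binding.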

[3] = target: T2, Cholecystokinin receptor type A (Rattus norvegicus, UniProt P30551); experiment: Inhibitory concentration against radioligand [3 H]L-364,718 binding to gastrin/Cholecystokinin type A receptor from rat pancreas
T2 sequence (P30551 whole entry): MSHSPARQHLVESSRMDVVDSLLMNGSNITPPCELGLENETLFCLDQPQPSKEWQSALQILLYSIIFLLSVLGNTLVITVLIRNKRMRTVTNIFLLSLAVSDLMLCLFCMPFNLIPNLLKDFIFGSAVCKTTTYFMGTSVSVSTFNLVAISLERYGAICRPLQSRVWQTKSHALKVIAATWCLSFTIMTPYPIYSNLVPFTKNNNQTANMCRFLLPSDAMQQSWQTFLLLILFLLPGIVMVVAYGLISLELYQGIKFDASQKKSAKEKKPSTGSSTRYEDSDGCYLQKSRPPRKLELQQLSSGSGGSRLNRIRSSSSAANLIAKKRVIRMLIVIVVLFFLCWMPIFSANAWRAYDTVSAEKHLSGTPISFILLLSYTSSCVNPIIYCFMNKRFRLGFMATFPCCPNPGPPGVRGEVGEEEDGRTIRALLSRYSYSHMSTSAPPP
In short: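 Rat pancreas membranes in 50 mM Tris-HCl pH 7.7 containing BSA, MgCl2, bacitracin and DTT. Incubated 30 min at 37 °C with [3H]L-364,718 and compound (in DMSO). Filtration, scintillation counting. Nonspecific binding with […] L-364,718. IC50 is the concentration inhibiting specific binding by 50%.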

Rattus norvegicus [4] = experiment: Inhibition of pentagastrin-induced gastric acid secretion in anathesized rats at 0.1 uM/Kg upon intravenous administration; type: functional, Stomach
In short: (§1)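 Anesthetized rats, pylorus-ligated with duodenal cannula. Stomach perfused with saline (pH 7.0) at 3 mL/min. Acid output by continuous pH-stat titration with 25 mM NaOH to pH 7.0, per 10 min. Pentagastrin infused iv via femoral vein. Compound in polyethylene glycol 300 given iv 1 h after pentagastrin start. ED50 is the dose reducing acid to 50% of maximum.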

Rattus norvegicus [5] = experiment: Inhibition of pentagastrin-induced gastric acid secretion in anathesized rats at 0.03 uM/Kg upon intravenous administration; type: functional, Stomach; in short: as §1
Canis familiaris [6] = experiment: Compound at an peroral dose of 3 uM/Kg was tested for the inhibition of pentagastrin-induced gastric acid secretion in heidenhain pouch dogs; type: functional, Canis lupus familiaris, Stomach
In short: (§2)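 Male beagle dogs with Heidenhain pouch, food withheld 18 h (water free). Pentagastrin 8 µmol/kg/h infused via femoral vein from 3 h before until 6 h after oral dosing. Gastric juice collected every 15 min; acidity by automatic titration with 0.05 N NaOH to pH 7.0. Inhibition relative to values just before dosing.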

Canis familiaris [7] = experiment: Compound at an peroral dose of 1 umol/kg was tested for the inhibition of pentagastrin-induced gastric acid secretion in heidenhain pouch dogs; type: functional; conditions: Canis lupus familiaris, Stomach, po; in short: as §2
Canis familiaris [8] = experiment: Concentration required to inhibit pentagastrin-induced gastric acid secretion in heidenhain pouch dogs upon peroral administration; type: functional; conditions: Canis lupus familiaris, Stomach, po; in short: as §2
Canis familiaris [9] = experiment: Concentration required to inhibit pentagastrin-induced gastric acid secretion in heidenhain pouch dogs upon intravenous administration; type: functional; conditions: Canis lupus familiaris, Stomach
In short: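 Male beagle dogs with Heidenhain pouch, fasted 18 h with water allowed. Pentagastrin infused at 8 µmol/kg/h through femoral vein. Compound dissolved in DMF and given iv 3 h after infusion start. Juice collected every 15 min, volume measured, acidity titrated with 0.05 N NaOH to pH 7.0.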

Rattus norvegicus [10] = experiment: Inhibition of pentagastrin-induced gastric acid secretion in anathesized rats upon intravenous administration; type: functional; conditions: Stomach; in short: as §1
Rattus norvegicus [11] = experiment: Inhibition of pentagastrin-induced gastric acid secretion in Dawley rats following intravenous administration; type: functional; conditions: Stomach; in short: as §1
Canis familiaris [12] = experiment: Compound at an peroral dose of 0.1 uM/Kg was tested for the inhibition of pentagastrin-induced gastric acid secretion in heidenhain pouch dogs; type: functional, Canis lupus familiaris, Stomach; in short: as §2
Canis familiaris [13] = experiment: Compound at an peroral dose of 0.03 uM/Kg was tested for the inhibition of pentagastrin-induced gastric acid secretion in heidenhain pouch dogs; type: functional, Canis lupus familiaris, Stomach; in short: as §2
Canis familiaris [14] = experiment: Compound at an peroral dose of 0.3 uM/Kg was tested for the inhibition of pentagastrin-induced gastric acid secretion in heidenhain pouch dogs; type: functional, Canis lupus familiaris, Stomach; in short: as §2

Row | SMILES | Ratio [1] | pIC50 [2] | pIC50 [3] | Inhibition (Rattus norvegicus [4]) | further results
1 | CC(C)(C)C(=O)CN1C(=O)C(NC(=O)Nc2cccc(C(=O)O)c2)N=C(c2ccccc2)c2ccccc21 (configuration not stated) | 626 | 8.48 | 5.69 | 56% | 
2 | CC(C)(C)C(=O)CN1C(=O)C(NC(=O)Nc2cccc(C#N)c2)N=C(c2ccccc2)c2ccccc21 (configuration not stated) | 542 | 8.89 | 6.15 | 65% | 
3 | CN(C)c1cccc(NC(=O)N[C@H]2N=C(c3ccccn3)c3ccccc3N(CC(=O)C(C)(C)C)C2=O)c1 | 454 | 8.90 | 6.24 |  | 
4 | CCN(CC)c1cccc(NC(=O)N[C@@H]2N=C(c3ccccn3)c3ccccc3N(CC(=O)C(C)(C)C)C2=O)c1 | 2740 | 9.96 | 6.52 | 74% | 
5 | Cc1cccc(NC(=O)N[C@@H]2N=C(c3ccccc3)c3ccccc3N(CC(=O)C(C)(C)C)C2=O)c1 | 213 | 9.28 | 6.95 |  | Inhibition (Rattus norvegicus [5]): 77%; Inhibition (Canis familiaris [6]): 53%
6 | CC(C)(C)C(=O)CN1C(=O)C(NC(=O)Nc2cccc(NC=O)c2)N=C(c2ccccc2)c2ccccc21 (configuration not stated) | 951 | 9.23 | 6.25 | 74% | 
7 | CC(C)(C)C(=O)CN1C(=O)[C@H](NC(=O)Nc2cccc(N)c2)N=C(c2ccccn2)c2ccccc21 | 4230 | 9.37 | 5.74 | 62% | 
8 | CC(C)(C)C(=O)CN1C(=O)[C@H](NC(=O)Nc2cccc(N3CCCC3)c2)N=C(c2ccccn2)c2ccccc21 | 2300 | 9.96 | 6.60 | 75% | 
9 | Cc1cccc(NC(=O)N[C@@H]2N=C(c3ccccc3)c3ccccc3N(CC(=O)c3ccccc3C)C2=O)c1 | 1330 |  |  |  | inhibition in vivo at 1 µmol/kg (Canis familiaris [7]): 26%; ED50 (Canis familiaris [8]): 1.9 µmol/kg; ED50 (Canis familiaris [9]): 0.026 µmol/kg; ED50 (Rattus norvegicus [10]): 0.0083 µmol/kg; Inhibition (Canis familiaris [6]): 72%
10 | CCN(CC)c1cccc(NC(=O)N[C@@H]2N=C(c3ccccc3)c3ccccc3N(CC(=O)C(C)(C)C)C2=O)c1 | 3990 | 9.85 | 6.25 | 82% | 
11 | CC(C)(C)C(=O)CN1C(=O)C(NC(=O)Nc2cccc([N+](=O)[O-])c2)N=C(c2ccccc2)c2ccccc21 (configuration not stated) | 3680 | 9.80 | 6.23 | 76% | 
12 | CC(C)(C)C(=O)CN1C(=O)[C@H](NC(=O)Nc2cccc(N3CCCCC3)c2)N=C(c2ccccn2)c2ccccc21 | 1120 | 9.08 | 6.03 | 55% | 
13 | CNc1cccc(NC(=O)N[C@@H]2N=C(c3ccccn3)c3ccccc3N(CC(=O)C(C)(C)C)C2=O)c1 [NETAZEPIDE] | 5020 |  |  | 87% | ED50 (Canis familiaris [8]): 0.021 µmol/kg; ED50 (Rattus norvegicus [11]): 0.008 µmol/kg; Inhibition (Canis familiaris [12]): 100%; ED50 (Canis familiaris [9]): 0.018 µmol/kg; Inhibition (Canis familiaris [13]): 65%
14 | CN(C)c1cccc(NC(=O)N[C@@H]2N=C(c3ccccn3)c3ccccc3N(CC(=O)C(C)(C)C)C2=O)c1 | 565 |  |  |  | ED50 (Rattus norvegicus [11]): 0.011 µmol/kg; Inhibition (Rattus norvegicus [5]): 65%; Inhibition (Canis familiaris [12]): 98%; ED50 (Canis familiaris [9]): 0.014 µmol/kg; Inhibition (Canis familiaris [13]): 77%
15 | CC(C)(C)C(=O)CN1C(=O)[C@H](NC(=O)Nc2cccc(N)c2)N=C(c2ccccc2)c2ccccc21 | 1910 |  |  | 75% | 
16 | CNc1cccc(NC(=O)N[C@@H]2N=C(c3ccccc3)c3ccccc3N(CC(=O)C(C)(C)C)C2=O)c1 | 1090 |  |  | 80% | 
17 | CC(C)(C)C(=O)CN1C(=O)[C@H](NC(=O)Nc2cccc(N3CCCC3)c2)N=C(c2ccccc2)c2ccccc21 | 923 | 9.77 | 6.80 | 79% | 
18 | Cc1cccc(NC(=O)N[C@@H]2N=C(c3ccccn3)c3ccccc3N(CC(=O)C(C)(C)C)C2=O)c1 | 1070 |  | 6.33 | 78% | Inhibition (Canis familiaris [14]): 7%; Inhibition (Canis familiaris [6]): 97%
19 | CN(C)c1cccc(NC(=O)N[C@@H]2N=C(c3ccccc3)c3ccccc3N(CC(=O)C(C)(C)C)C2=O)c1 | 423 | 9.68 | 7.05 | 65% | ED50 (Rattus norvegicus [11]): 0.012 µmol/kg; Inhibition (Canis familiaris [6]): 99%
